Screening data from PubChem.
Compounds with a hit are over-represented: about 2.9% of the library has one in this group of screens.
CRFR2-BP antag: CRF-BP/CRF-R2 complex antagonism; HEK293 CRF-R2/CRF-BP, CRF-induced calcium fluorescence; inhibition, % at 11.8 µM; 350,000 compounds, 0.59% hits; AID 588475;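 active = inhibition of the ligand-induced calcium signal above about 50% at the single tested concentration, limit read from the data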
DDE Tn6 FP inh: DD(E)-Tn6 binding inhibition, primary FP screen. P02675. Fibrin DD(E) TRITC-Tn6 fluorescence polarization displacement. inhibition, % at 8.3 µM. 370,000 compounds, 0.21% hits. AID 720509;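 active = inhibition above a per-campaign cutoff: mean of compounds within control limits plus 3 SD, cut at about 15% in these data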;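 also: 0% = median of all compound wells on the plate and 100% = blocking peptide control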
Target sequence (P02675 whole entry, looked up): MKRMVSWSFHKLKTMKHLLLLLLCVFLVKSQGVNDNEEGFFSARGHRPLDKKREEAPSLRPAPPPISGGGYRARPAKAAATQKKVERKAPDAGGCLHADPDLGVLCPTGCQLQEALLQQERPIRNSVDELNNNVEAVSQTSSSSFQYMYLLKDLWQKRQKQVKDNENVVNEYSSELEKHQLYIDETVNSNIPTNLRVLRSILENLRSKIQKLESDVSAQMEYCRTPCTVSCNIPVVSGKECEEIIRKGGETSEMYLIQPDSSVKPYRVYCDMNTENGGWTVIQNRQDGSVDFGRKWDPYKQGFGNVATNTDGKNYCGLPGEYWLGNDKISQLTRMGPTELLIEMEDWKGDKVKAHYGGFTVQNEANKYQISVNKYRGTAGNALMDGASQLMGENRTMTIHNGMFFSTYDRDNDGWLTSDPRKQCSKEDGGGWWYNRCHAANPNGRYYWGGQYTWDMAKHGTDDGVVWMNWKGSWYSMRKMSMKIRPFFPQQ
CRFR2-BP ag: CRF-BP/CRF-R2 complex agonism; AID 588473; HEK293 CRF-R2/CRF-BP, calcium dye fluorescence (FLIPR); percent of saturating CRF peptide response; 350,000 compounds, 0.46% hits; activation, % at 13.2 µM;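 active = activation of at least 50%, plus an integration ratio under a set limit after plate pattern correction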;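 also: plate controls were neutral control wells without compound for no effect and CRF at EC100 for full effect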
NRP1-CendR mod: NRP-1/CendR interaction modulation; O14786; FAM-RPARPAR peptide binding to NRP-1, fluorescence polarization; inhibition, % at 25 µM; 360,000 compounds, 0.85% hits; AID 602438;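 active = inhibition or corrected inhibition above about 18%, plus a signal ratio from 0.5 to 1.5, limit read from the data, passing the limit was not always enough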
KLK7 zymogen act: proKLK7 (human) activation, primary screen; purified proKLK7, EDANS-DABCYL substrate fluorescence; 100% is mature enzyme control, 0% vehicle; activation, % at 7 µM; 370,000 compounds, 0.9% hits; P49862;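 active = activation above the mean of all tested compounds plus 3 SD, computed per campaign excluding outliers beyond control limits, cut at about 13% in these data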
DDE Tn7 FP inh: DD(E)-Tn7 binding inhibition, primary FP screen | 370,000 compounds, 0.13% hits | inhibition, % at 8.3 µM | P02675 | FP displacement of FITC-Tn7 peptide from fibrin DD(E); 0% = median of compound wells per plate;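 active = inhibition above the mean of compounds falling within the control limits plus 3 SD of them, cut at about 14% in these data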;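 also: 0% = plate median of compound wells and 100% = 10 µM Aha-Tn7 peptide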
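Assay system: Human fibrin DD(E) protein | Medium: Tris buffer with calcium and detergent, pH 7.8 | Reagent: 0.1 µM fluorescent Tn7 | Compound dosing: Single point at 8.3 µM | Times: 10 min preincubation, 3 h with tracer, room temperature | Detection: Fluorescence polarization of the labelled Tn7 tracer | Controls: Aha-Tn7 high control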
proKLK7 act conf: proKLK7 activation, confirmation; shares compounds with KLK7 zymogen act; 3,200 compounds, 68% hits; activation, % at 7 µM; purified proKLK7, EDANS-DABCYL substrate fluorescence; scaled: vehicle 0, mature enzyme 100;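 active = activation, as change over the incubation, above the mean of all tested compounds plus 3 SD, cut at about 13% in these data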
EDANS interfere: optically interferes with EDANS-DABCYL signal, flagging KLK7 hits. 3,200 compounds, 80% hits. activation, % at 7 µM. EDANS-DABCYL substrate fluorescence interference, no enzyme, 4 h; solvent 0%, active enzyme control 100%. AID 686952. shares compounds with KLK7 zymogen act;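 active = activation above the all-compound mean plus 3 SD, ignoring values outside control-based bounds, cut at about 4.8% in these data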;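 also: value is the 4 h activation minus the activation read at time zero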
K7 EDANS ctr: counter-screen for kallikrein-7 activators: EDANS-DABCYL interference, dose response; EDANS-DABCYL peptide fluorescence interference, no enzyme; EC50, µM; shares compounds with KLK7 zymogen act; 250 compounds, 20% hits;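 active = compounds that raise the fluorescence signal in this interference counterscreen, with EC50 at or below 10 µM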;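 also: intact quenched peptide substrate alone read at 355 nm excitation and 520 nm emission; signal is fluorescence gain from T0 to T4 after four hours at room temperature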
* = called active by the depositor; i = inactive; x = no result shown; + = active, no number.

SMILES	CRFR2-BP antag	DDE Tn6 FP inh	CRFR2-BP ag	NRP1-CendR mod	KLK7 zymogen act	DDE Tn7 FP inh	proKLK7 act conf	EDANS interfere	others
COc1ccc(NC(=O)c2cc(-c3cccs3)on2)c(OC)c1	22.8	-4.5	-0.8	-3.7	0.0	-2.3	x	x
COC(=O)c1cc2nc(-c3ccccc3)cc(C)n2n1	-19.3	1.8	-1.1	3.3	5.2	-6.1	x	x
O=C(NCCc1ccccc1)c1coc(=O)c(Br)c1	15.6	2.1	-1.7	-1.0	13.5*	-1.6	32.1*	25.9*	K7 EDANS ctr=i
CCCCN(C)C1=Nc2cccc3cccc1c23	10.1	-2.9	6.6	-9.9	60.1*	-2.4	11.7	12.0*
C=CCn1c(N)c(C(=O)OC(C)(C)C)c2nc3ccccc3nc21	8.6	0.5	-1.7	2.7	45.9*	-4.5	79.8*	70.9*
Cc1ccc(Cn2cc(CN3[C@H](C)COc4cc(Br)ccc4S3(=O)=O)nn2)cc1	x	-0.5	x	x	0.3	-9.5	x	x
COc1ccc(OC)c(/C=C/C(=O)NCCc2nc3ccccc3[nH]2)c1	-25.2	-4.0	9.7	-14.3	49.0*	-4.0	37.2*	-31.3	K7 EDANS ctr=>69.5
Cc1ccsc1C(=O)OCC(=O)N(C)C1CCCCC1	-1.7	-3.0	0.6	-3.4	-0.4	11.2	x	x
CN1C(=O)c2cccc3c(Cl)ccc(c23)C1=O	-4.4	-3.2	-2.0	3.9	0.6	1.6	x	x
N#CC1=C(N)Oc2cc(N)ccc2C1c1ccccc1Cl (stereo not drawn)	-5.4	-11.2	11.7	-8.9	19.9*	-0.2	4.1	5.8*
O=C(COC(=O)c1cc(Br)ccc1O)NNC(=O)c1ccc([N+](=O)[O-])cc1	12.7	-3.0	-3.9	6.4	25.6*	-3.2	39.7*	38.1*
CCOC(=O)N1CCN(C(=O)COc2ccc3c(c2)C(=O)CC(C)(C)O3)CC1	-0.2	8.8	-0.1	-11.1	31.1*	2.3	26.4*	10.5*	K7 EDANS ctr=>69.5
CC1(C)CC(=O)C2=C(C1)c1c(ccc3ccccc13)NC2c1ccc(OCC(=O)O)cc1 (stereo not drawn)	5.3	-5.5	-0.6	6.9	36.1*	-2.4	23.2*	18.1*	K7 EDANS ctr=>23.2
Nc1ccn(CC(=O)NCc2ccccn2)c(=O)n1	8.7	-5.8	0.6	0.0	0.2	5.0	x	x
COc1ccc(-c2cc(-c3ccccc3)nc3ncnn23)cc1	24.9	10.5	-1.8	-5.9	15.2*	3.4	-51.7	-76.3
COc1cc2c(cc1OC)CN(CC(=O)NC(=O)NCc1ccccc1)CC2	-12.5	-7.0	5.4	7.8	14.8*	4.6	3.1	4.4*
COc1ccc(OC)c(/C=C/C(=O)OCC(=O)NCc2cccs2)c1	2.2	-4.5	2.4	-2.7	14.9*	-3.5	9.3	21.0*
CC1CC1C(=O)N1CCC(Oc2cccnc2)CC1 (stereo not drawn)	x	2.5	x	x	0.1	-0.6	x	x
O=C(NCCc1ccc(Cl)cc1)c1ccc2c(c1)ncn2C1CCCCC1	x	-1.2	x	x	0.3	5.6	x	x
Cc1coc2c1c(C)cc1oc(=O)c(CC(=O)NCCCCCC(=O)O)c(C)c12	1.2	-1.4	0.7	3.4	18.4*	-2.1	34.2*	28.5*	K7 EDANS ctr=>69.5
COCc1[nH]nc2c1C(c1ccccc1)NC2=O (stereo not drawn)	x	-1.6	x	x	0.0	9.0	x	x
COc1cc2c(cc1OC)C(=O)CCS2	-2.0	6.4	-1.9	31.3*	14.3*	-4.1	15.7*	22.0*
